Laboratory results published in ChEMBL document CHEMBL4602616, “Design, synthesis and biological evaluation of novel indole-based oxalamide and aminoacetamide derivatives as tubulin polymerization inhibitors” (Bioorg Med Chem Lett, 2020).
Activity calls are given as the source filed them. The calls are words filed in the database; no cut-off is given here.

What was measured:
[1] = test system: HeLa; assay: Antiproliferative activity against human HeLa cells assessed as reduction in cell growth after 48 hrs by MTT assay; format: functional, cell-based
[2] = test system: HeLa; assay: Antiproliferative activity against human HeLa cells assessed as reduction in cell viability; format: functional, cell-based
[3] = test system: HCT-116; assay: Antiproliferative activity against human HCT116 cells assessed as reduction in cell viability; format: functional, cell-based
[4] = target: T1, Tubulin (Homo sapiens) (UniProt P68371+Q9H4B7+P0DPH7+P68366+Q13509+Q71U36+P04350+Q3ZCM7+P07437+P68363+Q9BQE3+Q6PEY2+Q13885+Q9BVA1+Q9BUF5); assay: Inhibition of tubulin polymerization (unknown origin) at 10 uM relative to control; format: protein-complex assay
Procedure, shortened: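 In vitro tubulin polymerization measured with compounds at a final concentration of 10 μM; result given as percent inhibition.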

[5] = test system: PC-3; assay: Antiproliferative activity against human PC3 cells assessed as reduction in cell viability; format: functional, cell-based
[6] = test system: HeLa; assay: Induction of cell cycle arrest in human HeLa cells assessed as accumulation of cells at G2/M phase after 24 hrs by PI-staining based flow cytometric analysis; format: functional
[7] = test system: HeLa; assay: Induction of cell cycle arrest in human HeLa cells assessed as accumulation at G2/M phase at 30 uM after 24 hrs by PI staining based flow cytometric analysis (reference value: 11.76%); format: functional
[8] = test system: HeLa; assay: Induction of cell cycle arrest in human HeLa cells assessed as accumulation at G2/M phase at 7.5 uM after 24 hrs by PI staining based flow cytometric analysis (reference value: 11.76%); format: functional
[9] = test system: HeLa; assay: Induction of cell cycle arrest in human HeLa cells assessed as accumulation at G0/G1 phase at 7.5 uM after 24 hrs by PI staining based flow cytometric analysis (reference value: 69.86%); format: functional
[10] = test system: HeLa; assay: Induction of cell cycle arrest in human HeLa cells assessed as debris content at 15 uM after 24 hrs by PI staining based flow cytometric analysis (reference value: 0.05%); format: functional
[11] = target: T1, Tubulin (Homo sapiens); assay: Inhibition of tubulin polymerization in human HeLa cells assessed as microtubule spindle shrinkage around nucleus at 15 to 30 uM after 12 hrs by immunofluorescence based confocal microscopy; format: cell-based
Procedure, shortened: (§1)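 HeLa cells grown on glass coverslips, incubated with compound at 15 or 30 μM for 12 h, then fixed; α- and β-tubulin visualized by immunocytochemistry and confocal microscopy, compared with untreated cells.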

[12] = target: T1, Tubulin (Homo sapiens); assay: Inhibition of tubulin polymerization in human HeLa cells assessed as disruption of alpha tubulin at 15 to 30 uM after 12 hrs by immunofluorescence based confocal microscopy; format: cell-based; procedure, shortened: as §1
[13] = test system: HeLa; assay: Induction of cell cycle arrest in human HeLa cells assessed as accumulation at G0/G1 phase at 15 uM after 24 hrs by PI staining based flow cytometric analysis (reference value: 69.86%); format: functional
[14] = target: T1, Tubulin (Homo sapiens); assay: Inhibition of tubulin polymerization in human HeLa cells assessed as cell membrane rounding at 15 to 30 uM after 12 hrs by immunofluorescence based confocal microscopy; procedure, shortened: as §1
[15] = test system: HeLa; assay: Induction of cell cycle arrest in human HeLa cells assessed as accumulation at S phase at 7.5 uM after 24 hrs by PI staining based flow cytometric analysis (reference value: 18.38%); format: functional
[16] = target: T1, Tubulin (Homo sapiens); assay: Inhibition of tubulin polymerization in human HeLa cells assessed as disruption of beta tubulin at 15 to 30 uM after 12 hrs by immunofluorescence based confocal microscopy; format: cell-based; procedure, shortened: as §1
[17] = test system: HeLa; assay: Induction of cell cycle arrest in human HeLa cells assessed as accumulation at G2/M phase at 15 uM after 24 hrs by PI staining based flow cytometric analysis (reference value: 11.76%); format: functional
[18] = test system: HeLa; assay: Induction of cell cycle arrest in human HeLa cells assessed as accumulation at G0/G1 phase at 30 uM after 24 hrs by PI staining based flow cytometric analysis (reference value: 69.86%); format: functional
[19] = test system: HeLa; assay: Induction of cell cycle arrest in human HeLa cells assessed as accumulation at S phase at 15 uM after 24 hrs by PI staining based flow cytometric analysis (reference value: 18.38%); format: functional
[20] = test system: HeLa; assay: Induction of cell cycle arrest in human HeLa cells assessed as debris content at 7.5 uM after 24 hrs by PI staining based flow cytometric analysis (reference value: 0.05%); format: functional
[21] = test system: HeLa; assay: Induction of cell cycle arrest in human HeLa cells assessed as debris content at 30 uM after 24 hrs by PI staining based flow cytometric analysis (reference value: 0.05%); format: functional
[22] = test system: HeLa; assay: Induction of cell cycle arrest in human HeLa cells assessed as accumulation at S phase at 30 uM after 24 hrs by PI staining based flow cytometric analysis (reference value: 18.38%); format: functional

## O=C(Nc1ccncc1)C(=O)Nc1c(C(=O)c2ccccc2)[nH]c2ccccc12
[1]
  IC50: 85.3 µM

## O=C(Nc1ccncc1)C(=O)Nc1c(C(=O)c2ccco2)[nH]c2ccccc12
[1]
  IC50: 56.8 µM

## O=C(Nc1ccccc1)C(=O)Nc1c(C(=O)c2ccccc2)[nH]c2ccccc12
[1]
  IC50: 62.9 µM

## CC(=O)c1[nH]c2cc(C)ccc2c1NC(=O)C(=O)Nc1ccncc1
[1]
  IC50: > 100 µM

## COc1cc(NCC(=O)Nc2c(C(=O)c3ccccc3)[nH]c3cc(Cl)ccc23)cc(OC)c1OC
[1]
  IC50: > 100 µM

## CC(=O)c1[nH]c2ccccc2c1NC(=O)C(=O)Nc1ccncc1
[1]
  IC50: 62.4 µM

## Cc1ccc2c(NC(=O)C(=O)Nc3ccccc3)c(C(=O)C3CC3)[nH]c2c1
[1]
  IC50: 82.3 µM

## O=C(Nc1ccncc1)C(=O)c1cn(Cc2ccc(Cl)cc2)c2ccccc12 [INDIBULIN]
[2]
  IC50: 0.115 µM

## COc1ccc(C(=O)c2[nH]c3cc(Cl)ccc3c2NC(=O)CNc2cc(OC)c(OC)c(OC)c2)cc1
[1]
  IC50: > 100 µM

## COc1ccc(C(=O)c2[nH]c3ccccc3c2NC(=O)CNc2ccccc2C)cc1
[1]
  IC50: 27.9 µM

## COc1cc2c(c(OC)c1OC)-c1ccc(OC)c(=O)cc1[C@@H](NC(C)=O)CC2 [COLCHICINE]
[1]
  IC50: 0.03 µM
[3]
  IC50: 0.25 µM

## O=C(Nc1ccncc1)C(=O)Nc1c[nH]c2ccccc12
[1]
  IC50: > 100 µM

## O=C(Nc1ccccc1)C(=O)Nc1c[nH]c2ccccc12
[1]
  IC50: 76.7 µM

## Cc1ccc(C(=O)c2[nH]c3ccccc3c2NC(=O)CNc2ccccc2C)cc1
[1]
  IC50: 31.1 µM

## O=C(Nc1ccncc1)C(=O)Nc1c(C(=O)C2CC2)[nH]c2cc(Cl)ccc12
[1]
  IC50: 80.7 µM

## Cc1ccc2c(NC(=O)C(=O)Nc3ccncc3)c(C(=O)c3ccco3)[nH]c2c1
[1]
  IC50: 56.9 µM

## O=C(Nc1ccncc1)C(=O)Nc1c(C(=O)C2CC2)[nH]c2ccccc12
[1]
  IC50: > 100 µM

## O=C(Nc1ccccc1)C(=O)Nc1c(C(=O)C2CC2)[nH]c2ccccc12
[1]
  IC50: > 100 µM

## O=C(Nc1ccccc1)C(=O)Nc1c(C(=O)C2CC2)[nH]c2cc(Cl)ccc12
[1]
  IC50: > 100 µM

## O=C(Nc1ccncc1)C(=O)Nc1c(C(=O)c2ccco2)[nH]c2cc(Cl)ccc12
[1]
  IC50: 21.8 µM

## COc1ccc(C(=O)c2[nH]c3cc(Cl)ccc3c2NC(=O)CNc2ccc(C)cc2)cc1
[4]
  inhibition: 29%
[5]
  IC50: 15.8 µM
[1]
  IC50: 18.3 µM
[3]
  IC50: 20.4 µM

## COc1ccc(C(=O)c2[nH]c3cc(Cl)ccc3c2NC(=O)CNc2ccc(F)cc2)cc1
[4]
  inhibition: 43%
[5]
  IC50: 21.8 µM
[1]
  IC50: 16.7 µM
[3]
  IC50: 18.2 µM

## COc1ccc(NCC(=O)Nc2c(C(=O)c3ccc(OC)cc3)[nH]c3ccccc23)cc1
[4]
  inhibition: 7%
[5]
  IC50: 43.7 µM
[1]
  IC50: 16.2 µM
[3]
  IC50: 46.9 µM

## CC(=O)c1[nH]c2cc(Cl)ccc2c1NC(=O)C(=O)Nc1ccncc1
[1]
  IC50: 69.6 µM

## O=C(CNc1ccccc1)Nc1c(C(=O)c2ccccc2)[nH]c2cc(Cl)ccc12
[6]
  Activity: Dose-dependent effect
[4]
  inhibition: 46%
[7]
  Activity: 25.2%
[8]
  Activity: 14.2%
[9]
  Activity: 68.1%
[5]
  IC50: 14.4 µM
[10]
  Activity: 0%
[11]
  inhibition: Active
[12]
  inhibition: Active
[13]
  Activity: 64.57%
[14]
  inhibition: Active
[15]
  Activity: 17.7%
[16]
  inhibition: Active
[17]
  Activity: 20.7%
[1]
  IC50: 15.4 µM
[18]
  Activity: 64.24%
[19]
  Activity: 14.73%
[20]
  Activity: 0.04%
[21]
  Activity: 0.07%
[3]
  IC50: 12 µM
[22]
  Activity: 10.56%

## Cc1ccc2c(NC(=O)C(=O)Nc3ccncc3)c(C(=O)c3ccccc3)[nH]c2c1
[1]
  IC50: 75.1 µM

## O=C(Nc1ccccc1)C(=O)Nc1c(C(=O)c2ccccc2)[nH]c2cc(Cl)ccc12
[1]
  IC50: 29.2 µM

## O=C(Nc1ccncc1)C(=O)Nc1c(C(=O)c2ccccc2)[nH]c2cc(Cl)ccc12
[1]
  IC50: > 100 µM

## Cc1ccc2c(NC(=O)C(=O)Nc3ccncc3)c(C(=O)C3CC3)[nH]c2c1
[1]
  IC50: > 100 µM

## Cc1ccc2c(NC(=O)C(=O)Nc3ccccc3)c(C(=O)c3ccccc3)[nH]c2c1
[1]
  IC50: 55.2 µM
